Assay results as given in BindingDB's records for doi:10.1021/jm00109a027 (University of Minnesota, 1991).

How the values were obtained:
[1] = target: Kappa-type opioid receptor (Cavia porcellus, UniProt P41144); experiment: Compound was evaluated for the binding affinity to opioid receptor kappa using [3H]-EK as radioligand in guinea pig brain membrane
Outline: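 Radioligand displacement in guinea pig brain membranes, modified from an earlier published method. [3H]EK was used with 1 μM DAMGO present to block μ sites.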

Mu-type opioid receptor = Mu-type opioid receptor (Cavia porcellus, UniProt P97266); experiment: Compound was evaluated for the binding affinity to Opioid receptor mu using [3H]DAMGO as radioligand in guinea pig brain membrane
Sequence of Mu-type opioid receptor (P97266 whole entry): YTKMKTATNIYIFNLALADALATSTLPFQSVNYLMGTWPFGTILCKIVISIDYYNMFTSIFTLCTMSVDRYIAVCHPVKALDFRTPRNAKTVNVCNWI

[2] = Compound was evaluated for the binding affinity to opioid receptor delta

Sequence of Kappa-type opioid receptor (P41144 whole entry): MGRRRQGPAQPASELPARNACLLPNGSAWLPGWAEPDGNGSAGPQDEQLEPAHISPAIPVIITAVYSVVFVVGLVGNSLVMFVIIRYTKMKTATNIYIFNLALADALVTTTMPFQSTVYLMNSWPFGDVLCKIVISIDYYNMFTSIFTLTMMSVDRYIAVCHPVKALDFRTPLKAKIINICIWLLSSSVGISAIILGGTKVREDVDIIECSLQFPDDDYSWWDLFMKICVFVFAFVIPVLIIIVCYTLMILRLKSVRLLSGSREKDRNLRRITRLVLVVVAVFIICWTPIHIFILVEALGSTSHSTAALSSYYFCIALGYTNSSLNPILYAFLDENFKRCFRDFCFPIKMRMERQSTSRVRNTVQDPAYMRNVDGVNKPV

| SMILES | Ki [1] [nM] | Ki (Mu-type opioid receptor) [nM] | Ki [2] [nM] |
| --- | --- | --- | --- |
| Oc1ccc2c3c1O[C@H]1C(c4ccccc4)=CC[C@@]4(O)[C@@H](C2)N(CC2CC2)CC[C@]314 | 0.01 | 0.005 | – |
| Oc1ccc2c3c1O[C@H]1c4nc5ccccc5nc4C[C@@]4(O)[C@@H](C2)N(CC2CC2)CC[C@]314 | 191 | 7.3 | – |
| Cn1c2c(c3c1[C@@H]1Oc4c(O)ccc5c4[C@@]14CCN(CC1CC1)[C@H](C5)[C@]4(O)C3)CCCC2 | 203 | 16.8 | – |
| Oc1ccc2c3c1O[C@H]1C(c4c[nH]c5ccccc45)=CC[C@@]4(O)C(C2)N(CC2CC2)CC[C@]314 [4-cyclopropylmethyl-14-(1H-3-indolyl)-(1S,13S,17S)-12-oxa-4-azapentacyclo[9.6.1.01,13.05,17.07,18]octadeca-7(18),8,10,14-tetraene-10,17-diol] | – | – | 0.99 |
| Oc1ccc2c3c1O[C@H]1c4oc5ccccc5c4C[C@@]4(O)[C@@H](C2)N(CC2CC2)CC[C@]314 [CAS_111555-58-9] | 154 | 18.8 | – |
